The source made the active and inactive calls. No cut-off for these calls is given here.
Columns and labels:
[1] = Dissociation constant, pKa of the compound; type: physicochemical
In short: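 pKa is a calculated value, not a measured one.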

[2] = biological target: 5-hydroxytryptamine receptor 6 (Rattus norvegicus, UniProt P31388); experiment: Displacement of [3H]LSD from full length rat 5HT6 receptor
In short: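 Radioligand binding with [³H]LSD on membranes from cells expressing full-length rat 5-HT6R.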

[3] = biological target: T1, 5-hydroxytryptamine receptor 6 (Homo sapiens, UniProt P50406); experiment: Displacement of [3H]LSD from full length human 5HT6 receptor
T1 sequence (P50406 whole entry): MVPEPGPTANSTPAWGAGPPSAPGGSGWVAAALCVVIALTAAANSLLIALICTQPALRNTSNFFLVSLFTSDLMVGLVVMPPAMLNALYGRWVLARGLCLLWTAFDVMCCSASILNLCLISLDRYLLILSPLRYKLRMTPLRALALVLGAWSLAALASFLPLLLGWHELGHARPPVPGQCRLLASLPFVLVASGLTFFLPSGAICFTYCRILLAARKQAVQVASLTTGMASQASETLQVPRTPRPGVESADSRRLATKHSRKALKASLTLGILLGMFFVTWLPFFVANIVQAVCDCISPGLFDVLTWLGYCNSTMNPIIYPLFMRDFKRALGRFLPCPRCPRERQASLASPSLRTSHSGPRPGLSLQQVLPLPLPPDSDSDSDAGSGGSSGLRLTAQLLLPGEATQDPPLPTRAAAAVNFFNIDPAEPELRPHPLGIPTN
In short: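 Radioligand binding with [³H]LSD on membranes from cells expressing full-length human 5-HT6R.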

[4] = biological target: T1, 5-hydroxytryptamine receptor 6; experiment: Antagonist activity at human recombinant 5-HT6 receptor expressed human astrocytoma cells assessed as inhibition of 5-HT-induced cAMP accumulation after 10 mins preincubation by HTRF assay
[5] = Oral bioavailability in rat at 5 mg/kg; type: ADME, organism-based; details: in vivo
[6] = Half life in rat at 1 mg/kg, iv; type: ADME, organism-based; design: dose 1 mg/kg, route intravenous; details: in vivo
[7] = Cmax in rat at 5 mg/kg, po; type: ADME, organism-based; design: dose 5 mg/kg, route oral; details: in vivo
[8] = biological target: Voltage-gated inwardly rectifying potassium channel KCNH2 (Homo sapiens, UniProt Q12809); experiment: Inhibition of human ERG by patch express assay
Chain of Voltage-gated inwardly rectifying potassium channel KCNH2 (Q12809 whole entry): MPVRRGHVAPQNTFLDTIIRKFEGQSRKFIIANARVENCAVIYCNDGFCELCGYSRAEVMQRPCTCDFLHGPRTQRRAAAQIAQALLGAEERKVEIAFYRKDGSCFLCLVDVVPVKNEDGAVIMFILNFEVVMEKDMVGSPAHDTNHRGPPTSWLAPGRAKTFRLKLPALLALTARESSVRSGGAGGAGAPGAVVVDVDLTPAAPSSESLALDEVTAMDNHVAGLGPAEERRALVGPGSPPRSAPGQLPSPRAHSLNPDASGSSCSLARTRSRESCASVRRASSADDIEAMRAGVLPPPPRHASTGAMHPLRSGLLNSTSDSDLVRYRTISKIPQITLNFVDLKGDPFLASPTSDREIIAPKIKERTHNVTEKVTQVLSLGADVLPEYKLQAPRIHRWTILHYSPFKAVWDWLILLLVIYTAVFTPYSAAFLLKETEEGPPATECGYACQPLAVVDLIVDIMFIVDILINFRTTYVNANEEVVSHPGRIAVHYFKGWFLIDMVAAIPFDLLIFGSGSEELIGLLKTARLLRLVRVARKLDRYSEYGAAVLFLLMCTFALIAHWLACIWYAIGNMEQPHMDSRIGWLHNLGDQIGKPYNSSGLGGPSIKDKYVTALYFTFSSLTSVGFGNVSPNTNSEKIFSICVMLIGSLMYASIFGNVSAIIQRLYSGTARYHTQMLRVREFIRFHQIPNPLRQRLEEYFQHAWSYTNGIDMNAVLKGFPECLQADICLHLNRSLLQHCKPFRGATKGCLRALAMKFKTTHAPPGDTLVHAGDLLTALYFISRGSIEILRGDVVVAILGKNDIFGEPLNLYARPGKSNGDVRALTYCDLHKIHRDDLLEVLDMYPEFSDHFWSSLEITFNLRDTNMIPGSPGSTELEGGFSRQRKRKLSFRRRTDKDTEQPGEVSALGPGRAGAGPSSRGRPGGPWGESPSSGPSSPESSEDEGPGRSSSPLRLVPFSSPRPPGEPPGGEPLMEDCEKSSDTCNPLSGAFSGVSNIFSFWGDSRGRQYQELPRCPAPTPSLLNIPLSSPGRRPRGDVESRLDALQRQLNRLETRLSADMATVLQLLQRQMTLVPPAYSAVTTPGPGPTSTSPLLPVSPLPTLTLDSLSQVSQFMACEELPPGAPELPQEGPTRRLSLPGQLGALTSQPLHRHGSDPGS

Cytochrome P450 2C9 = Cytochrome P450 2C9 (Homo sapiens, UniProt P11712); experiment: Inhibition of CYP2C9; type: ADME
Chain of Cytochrome P450 2C9 (P11712 whole entry): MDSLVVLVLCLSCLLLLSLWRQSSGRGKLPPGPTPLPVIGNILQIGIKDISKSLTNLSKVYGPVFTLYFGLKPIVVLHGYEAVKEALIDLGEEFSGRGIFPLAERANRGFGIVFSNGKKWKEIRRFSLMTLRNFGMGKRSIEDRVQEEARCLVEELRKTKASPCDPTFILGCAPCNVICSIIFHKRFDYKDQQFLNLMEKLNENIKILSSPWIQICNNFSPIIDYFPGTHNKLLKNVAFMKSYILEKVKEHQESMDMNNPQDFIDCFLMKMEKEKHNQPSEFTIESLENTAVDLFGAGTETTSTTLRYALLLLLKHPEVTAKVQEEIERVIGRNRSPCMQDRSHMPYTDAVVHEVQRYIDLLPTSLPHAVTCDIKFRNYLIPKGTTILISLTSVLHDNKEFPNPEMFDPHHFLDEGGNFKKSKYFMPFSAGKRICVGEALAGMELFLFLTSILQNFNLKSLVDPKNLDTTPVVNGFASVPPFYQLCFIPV

Cytochrome P450 2C19 = Cytochrome P450 2C19 (Homo sapiens, UniProt P33261); experiment: Inhibition of CYP2C19; type: ADME
Chain of Cytochrome P450 2C19 (P33261 whole entry): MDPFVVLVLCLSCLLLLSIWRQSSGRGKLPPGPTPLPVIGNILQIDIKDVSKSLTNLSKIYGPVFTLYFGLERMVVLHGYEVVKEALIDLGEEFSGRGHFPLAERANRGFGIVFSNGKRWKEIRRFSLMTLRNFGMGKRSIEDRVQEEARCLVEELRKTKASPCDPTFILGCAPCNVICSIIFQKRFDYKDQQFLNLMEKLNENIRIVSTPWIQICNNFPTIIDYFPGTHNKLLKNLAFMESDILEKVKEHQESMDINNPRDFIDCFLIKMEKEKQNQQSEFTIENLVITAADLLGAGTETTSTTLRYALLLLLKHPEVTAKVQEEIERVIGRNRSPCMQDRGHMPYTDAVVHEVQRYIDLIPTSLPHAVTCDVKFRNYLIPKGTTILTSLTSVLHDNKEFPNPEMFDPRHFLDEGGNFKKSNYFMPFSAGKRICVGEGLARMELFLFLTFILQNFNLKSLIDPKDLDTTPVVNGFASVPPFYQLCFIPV

[9] = Half life in rat liver microsomes; type: ADME, Microsome
Cytochrome P450 2D6 = Cytochrome P450 2D6 (Homo sapiens, UniProt P10635); experiment: Inhibition of CYP2D6; type: ADME
Chain of Cytochrome P450 2D6 (P10635 whole entry): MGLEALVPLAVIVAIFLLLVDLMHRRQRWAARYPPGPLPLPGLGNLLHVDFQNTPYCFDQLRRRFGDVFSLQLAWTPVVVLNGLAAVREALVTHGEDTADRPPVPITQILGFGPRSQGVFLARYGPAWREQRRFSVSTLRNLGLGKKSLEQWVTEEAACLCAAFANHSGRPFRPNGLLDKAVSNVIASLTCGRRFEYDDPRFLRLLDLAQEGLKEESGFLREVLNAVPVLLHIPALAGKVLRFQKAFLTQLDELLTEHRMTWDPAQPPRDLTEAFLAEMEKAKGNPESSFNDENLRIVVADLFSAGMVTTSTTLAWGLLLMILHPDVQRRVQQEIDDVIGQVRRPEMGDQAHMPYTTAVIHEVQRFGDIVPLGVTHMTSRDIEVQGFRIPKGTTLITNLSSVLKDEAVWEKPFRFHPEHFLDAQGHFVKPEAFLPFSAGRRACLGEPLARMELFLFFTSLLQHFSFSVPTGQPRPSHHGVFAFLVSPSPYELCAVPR

Cytochrome P450 1A2 = biological target: T2, Cytochrome P450 1A2 (Homo sapiens, UniProt P05177); experiment: Inhibition of CYP1A2; type: ADME
T2 sequence (P05177 whole entry): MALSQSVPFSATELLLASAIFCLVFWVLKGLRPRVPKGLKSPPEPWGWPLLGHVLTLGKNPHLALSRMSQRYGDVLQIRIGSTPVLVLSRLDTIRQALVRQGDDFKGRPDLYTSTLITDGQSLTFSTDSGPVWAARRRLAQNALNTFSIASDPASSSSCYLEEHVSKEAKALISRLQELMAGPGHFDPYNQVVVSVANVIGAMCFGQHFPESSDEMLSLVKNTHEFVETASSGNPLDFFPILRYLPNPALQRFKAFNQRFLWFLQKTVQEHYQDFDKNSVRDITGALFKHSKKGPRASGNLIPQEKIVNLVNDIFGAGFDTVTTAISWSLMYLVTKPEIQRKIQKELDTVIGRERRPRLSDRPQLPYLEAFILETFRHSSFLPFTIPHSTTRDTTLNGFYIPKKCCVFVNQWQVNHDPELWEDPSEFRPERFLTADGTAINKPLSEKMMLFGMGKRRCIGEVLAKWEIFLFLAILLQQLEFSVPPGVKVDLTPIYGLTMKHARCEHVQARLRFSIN

[10] = Ratio of drug level in brain to plasma in rat at 5 mg/kg, ip; type: ADME, organism-based; design: dose 5 mg/kg, route intraperitoneal; details: read-out: BPR
In short: (§1)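 Rats dosed intraperitoneally at 5 mg/kg. Brain concentration measured at 1 h and expressed as a brain-to-plasma ratio.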

[11] = biological target: T3, 5-hydroxytryptamine receptor 2B (Homo sapiens, UniProt P41595); experiment: Antagonist activity at 5HT2B receptor; type: functional
T3 sequence (P41595 whole entry): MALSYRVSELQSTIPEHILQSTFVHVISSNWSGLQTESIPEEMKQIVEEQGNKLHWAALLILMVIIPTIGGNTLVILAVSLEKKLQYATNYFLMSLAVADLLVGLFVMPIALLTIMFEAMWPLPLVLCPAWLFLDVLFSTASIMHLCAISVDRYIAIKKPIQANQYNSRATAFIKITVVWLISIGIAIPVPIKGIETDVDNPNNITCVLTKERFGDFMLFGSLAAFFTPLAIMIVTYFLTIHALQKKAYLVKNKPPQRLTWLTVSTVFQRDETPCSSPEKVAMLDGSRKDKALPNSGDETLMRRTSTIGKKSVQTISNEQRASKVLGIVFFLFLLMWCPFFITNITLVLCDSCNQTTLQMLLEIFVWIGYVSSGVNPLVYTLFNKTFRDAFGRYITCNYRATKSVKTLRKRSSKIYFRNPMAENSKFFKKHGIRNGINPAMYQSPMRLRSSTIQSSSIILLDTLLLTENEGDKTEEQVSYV

[12] = Half life in human liver microsomes; type: ADME, Microsome
Rattus norvegicus [13] = experiment: AUC in rat at 5 mg/kg, po after 6 hrs; type: ADME, organism-based, Plasma; design: time < 6 hr, dose 5 mg/kg, route oral; details: in vivo
Brain = experiment: Drug uptake in rat brain at 5 mg/kg, ip after 1 hr; type: ADME, organism-based; design: dose 5 mg/kg, route intraperitoneal; details: in vivo; in short: as §1
Cytochrome P450 3A4 = Cytochrome P450 3A4 (Homo sapiens, UniProt P08684); experiment: Inhibition of CYP3A4; type: ADME
[14] = Volume of distribution in rat at 1 mg/kg, iv; type: ADME, organism-based; design: dose 1 mg/kg, route intravenous; details: in vivo
[15] = Plasma clearance in rat at 1 mg/kg, iv; type: ADME, organism-based; design: dose 1 mg/kg, route intravenous
L-type calcium channel = L-type calcium channel (Rattus norvegicus, UniProt P22002+P27732+Q02485); experiment: Inhibition of rat L-type calcium channel at 10 uM
[16] = Half life in dog liver microsomes; type: ADME, Canis lupus familiaris, Microsome
[17] = biological target: T4, Alpha-2B adrenergic receptor (Homo sapiens) (UniProt P18089); details: 10 uM
T4 sequence (whole entry): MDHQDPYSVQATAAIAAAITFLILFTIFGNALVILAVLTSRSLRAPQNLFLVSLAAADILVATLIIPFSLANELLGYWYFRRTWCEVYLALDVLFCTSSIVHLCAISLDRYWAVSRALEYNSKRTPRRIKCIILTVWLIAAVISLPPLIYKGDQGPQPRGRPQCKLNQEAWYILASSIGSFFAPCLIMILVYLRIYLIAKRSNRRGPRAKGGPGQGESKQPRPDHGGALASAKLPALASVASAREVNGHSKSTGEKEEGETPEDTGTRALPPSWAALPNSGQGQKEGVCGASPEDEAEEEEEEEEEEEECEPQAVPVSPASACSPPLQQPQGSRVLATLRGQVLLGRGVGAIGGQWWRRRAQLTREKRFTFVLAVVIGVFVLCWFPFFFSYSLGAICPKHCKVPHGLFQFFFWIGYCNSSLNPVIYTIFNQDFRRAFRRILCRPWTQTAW

[18] = biological target: D(2) dopamine receptor (Homo sapiens) (UniProt P14416); details: 1 uM
Chain of D(2) dopamine receptor (Homo sapiens) (P14416 whole entry): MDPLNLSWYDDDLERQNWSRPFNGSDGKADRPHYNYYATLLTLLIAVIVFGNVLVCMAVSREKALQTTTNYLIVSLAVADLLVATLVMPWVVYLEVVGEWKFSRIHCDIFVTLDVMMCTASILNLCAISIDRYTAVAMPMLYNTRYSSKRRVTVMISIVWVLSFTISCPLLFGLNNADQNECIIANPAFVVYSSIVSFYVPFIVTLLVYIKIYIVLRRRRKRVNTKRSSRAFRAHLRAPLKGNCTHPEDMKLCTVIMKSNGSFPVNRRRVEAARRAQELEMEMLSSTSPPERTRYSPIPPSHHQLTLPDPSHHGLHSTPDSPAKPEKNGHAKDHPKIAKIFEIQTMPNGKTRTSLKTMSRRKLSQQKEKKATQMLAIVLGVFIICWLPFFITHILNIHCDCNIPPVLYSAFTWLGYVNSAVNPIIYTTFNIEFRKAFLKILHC

[19] = biological target: 5-hydroxytryptamine receptor 2A (Homo sapiens) (UniProt P28223); details: 10 uM
Chain of 5-hydroxytryptamine receptor 2A (Homo sapiens) (P28223 whole entry): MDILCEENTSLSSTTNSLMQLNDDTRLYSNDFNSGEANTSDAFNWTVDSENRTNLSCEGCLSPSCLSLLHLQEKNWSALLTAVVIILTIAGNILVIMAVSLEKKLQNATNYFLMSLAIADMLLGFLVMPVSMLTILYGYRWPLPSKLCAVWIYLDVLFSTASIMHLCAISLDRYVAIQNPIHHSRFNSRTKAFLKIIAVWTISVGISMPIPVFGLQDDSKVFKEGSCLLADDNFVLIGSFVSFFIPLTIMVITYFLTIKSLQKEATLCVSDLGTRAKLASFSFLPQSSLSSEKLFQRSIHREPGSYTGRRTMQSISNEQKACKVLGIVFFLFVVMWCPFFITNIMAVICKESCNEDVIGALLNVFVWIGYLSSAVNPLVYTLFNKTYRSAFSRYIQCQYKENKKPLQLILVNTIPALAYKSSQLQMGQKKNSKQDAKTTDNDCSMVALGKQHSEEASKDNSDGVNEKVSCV

Rattus norvegicus [20] = experiment: Increase of short-term memory in rat social recognition model at 0.1 to 3 mg/kg, ip; type: functional, organism-based
[21] = biological target: T5, Alpha-2A adrenergic receptor (Homo sapiens) (UniProt P08913); details: 10 uM
T5 sequence (whole entry): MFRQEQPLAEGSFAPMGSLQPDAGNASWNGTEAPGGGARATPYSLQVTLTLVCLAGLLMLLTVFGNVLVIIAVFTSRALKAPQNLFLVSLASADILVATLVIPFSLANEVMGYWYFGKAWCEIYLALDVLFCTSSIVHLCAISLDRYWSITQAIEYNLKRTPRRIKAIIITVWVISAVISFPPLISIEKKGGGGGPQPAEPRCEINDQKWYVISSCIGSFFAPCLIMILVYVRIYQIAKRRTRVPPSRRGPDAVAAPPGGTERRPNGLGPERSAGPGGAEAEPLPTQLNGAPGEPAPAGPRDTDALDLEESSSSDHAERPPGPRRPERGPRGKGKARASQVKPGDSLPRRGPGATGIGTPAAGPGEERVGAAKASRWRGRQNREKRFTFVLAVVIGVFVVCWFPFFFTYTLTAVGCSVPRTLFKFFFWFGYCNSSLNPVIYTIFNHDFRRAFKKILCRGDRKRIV

[22] = biological target: D(3) dopamine receptor (Homo sapiens) (UniProt P35462); details: 10 uM
[23] = biological target: T3, 5-hydroxytryptamine receptor 2B; details: 10 uM

Chain of 5-hydroxytryptamine receptor 6 (Rattus norvegicus, UniProt P31388) (P31388 whole entry): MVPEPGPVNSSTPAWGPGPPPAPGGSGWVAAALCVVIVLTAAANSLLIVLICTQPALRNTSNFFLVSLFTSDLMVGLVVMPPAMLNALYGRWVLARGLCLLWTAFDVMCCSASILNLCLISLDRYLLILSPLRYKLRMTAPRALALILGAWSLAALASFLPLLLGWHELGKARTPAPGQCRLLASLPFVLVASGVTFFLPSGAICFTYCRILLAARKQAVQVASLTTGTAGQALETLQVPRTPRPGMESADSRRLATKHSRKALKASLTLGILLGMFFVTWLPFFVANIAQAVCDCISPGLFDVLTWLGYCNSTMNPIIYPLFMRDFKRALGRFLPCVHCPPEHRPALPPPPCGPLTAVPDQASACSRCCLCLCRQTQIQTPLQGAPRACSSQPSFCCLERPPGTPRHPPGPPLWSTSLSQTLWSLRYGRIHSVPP

CC1(C(F)F)NCCc2c1oc1cc(S(=O)(=O)c3cccc(F)c3)ccc21 (stereo unspecified)
pKa [1]: 6.2
Ki [2]: 183 nM

O=S(=O)(c1ccccc1)c1ccc2oc3c(c2c1)CCNC3
Ki [3]: 46 nM
Ki [2]: 156 nM

O=S(=O)(c1ccccc1)c1ccc2c3c(oc2c1)CNCC3
Ki [3]: 2.7 nM
IC50 [4]: 8.5 nM
Ki [2]: 9.8 nM

CC1(C)NCCc2c1oc1cc(S(=O)(=O)c3ccccc3)ccc21
Ki [3]: 7.7 nM
IC50 [4]: 34 nM
Ki [2]: 41 nM

O=S(=O)(c1cccc(F)c1)c1ccc2c3c(oc2c1)C1(CCCOC1)NCC3 (stereo in doubt; 2) [listing 1 of 2 here]
bioavailability [5]: 36%
half-life [6]: 84 min
Cmax [7]: 210 ng/mL
IC50 [8]: 12000 nM
IC50 (Cytochrome P450 2C9): 1900 nM
IC50 (Cytochrome P450 2C19): > 30000 nM
half-life [9]: 25 min
IC50 (Cytochrome P450 2D6): > 30000 nM
IC50 (Cytochrome P450 1A2): > 30000 nM
Kp [10]: 2
IC50 [11]: 1500 nM
half-life [12]: 30 min
AUC (Rattus norvegicus [13]): 974 ng·h/mL
Ki [2]: 16.9 nM
Drug uptake (Brain): 1660 nmol/g
IC50 (Cytochrome P450 3A4): > 30000 nM
Vd [14]: 4 L/kg
clearance [15]: 32 mL/min/kg
inhibition at 10 µM (L-type calcium channel): > 50%
half-life [16]: > 40 min

CC1(C)NCCc2c1oc1cc(S(=O)(=O)c3cccc(F)c3)ccc21
Ki [3]: 2.9 nM
bioavailability [5]: 15%
half-life [6]: 54 min
Cmax [7]: 35 ng/mL
half-life [9]: 16 min
Kp [10]: 7.7
IC50 [4]: 11.7 nM
half-life [12]: > 40 min
AUC (Rattus norvegicus [13]): 149 ng·h/mL
Ki [2]: 19 nM
Drug uptake (Brain): 1620 nmol/g
Vd [14]: 5.5 L/kg
clearance [15]: 82 mL/min/kg
half-life [16]: 32 min

COc1cccc(S(=O)(=O)c2ccc3c4c(oc3c2)C(C)(C)NCC4)c1
Ki [3]: 17.5 nM
IC50 [4]: 68.6 nM

O=S(=O)(c1cccc(F)c1)c1ccc2c3c(oc2c1)C1(CCCOC1)NCC3 (stereo in doubt; 2) [listing 2 of 2 here]
inhibition [17]: > 50%
inhibition [18]: > 50%
inhibition [19]: > 50%
Activity (Rattus norvegicus [20]): Active
inhibition [21]: > 50%
inhibition [22]: > 50%
inhibition [23]: > 50%

O=S(=O)(c1cccc(F)c1)c1ccc2c3c(oc2c1)CNCC3
Ki [3]: 1.6 nM
half-life [9]: < 5 min
IC50 [4]: 3.6 nM
Ki [2]: 6.9 nM
half-life [16]: 10.3 min

COCC1(C)NCCc2c1oc1cc(S(=O)(=O)c3cccc(F)c3)ccc21 (stereo unspecified)
Ki [3]: 18 nM
pKa [1]: 7.5
Ki [2]: 113 nM

O=S(=O)(c1ccc(F)cc1)c1ccc2c3c(oc2c1)CNCC3
Ki [3]: 22 nM

CC1(C(F)(F)F)NCCc2c1oc1cc(S(=O)(=O)c3cccc(F)c3)ccc21 (stereo unspecified)
Ki [3]: 139 nM
pKa [1]: 5.7

O=S(=O)(c1cccc(F)c1)c1ccc2c3c(oc2c1)C1(CCOCC1)NCC3
Ki [3]: 2.1 nM
bioavailability [5]: 6%
half-life [6]: 54 min
Cmax [7]: 84 ng/mL
IC50 [8]: > 30000 nM
half-life [9]: 25 min
pKa [1]: 7.4
Kp [10]: 3.3
IC50 [4]: 6.8 nM
half-life [12]: 19 min
AUC (Rattus norvegicus [13]): 368 ng·h/mL
Ki [2]: 14 nM
Drug uptake (Brain): 979 nmol/g
Vd [14]: 1.4 L/kg
clearance [15]: 17 mL/min/kg
half-life [16]: > 40 min

O=S(=O)(c1cccc(F)c1)c1ccc2c3c(oc2c1)C1(CCCOC1)NCC3 (racemic)
IC50 [8]: 13600 nM
Ki [2]: 38.3 nM

COc1cccc(S(=O)(=O)c2ccc3c4c(oc3c2)CNCC4)c1
Ki [3]: 5.6 nM
IC50 [4]: 21 nM
Ki [2]: 34 nM

O=S(=O)(c1cccc(F)c1)c1ccc2c3c(oc2c1)C1(CCOC1)NCC3 (racemic)
Ki [3]: 22.3 nM
pKa [1]: 7.5
IC50 [4]: 32 nM
Ki [2]: 132 nM

O=S(=O)(c1cccc(F)c1)c1ccc2c3c(oc2c1)C1(CCCOC1)NCC3 (stereo in doubt; 3)
IC50 [8]: 9600 nM
pKa [1]: 7.5

Reference: ChEMBL document CHEMBL1933007, “Novel brain penetrant benzofuropiperidine 5-HT₆ receptor antagonists” (Bioorg Med Chem Lett, 2012)
